Results filed as inconclusive are left out.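 How the source made its calls, unless noted: active means viability at or below 27.92% in each of two runs, the all-compound median minus 4 SD; inconclusive means no clear call, values can overlap the other calls; inactive means the rest.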
Key:
[1] = OD615 S. cerevisiae growth inhibition, permissive medium, pilot counter-assay, permissive growth control for S. cerevisiae lifespan shortening project (AID 705;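 active means growth inhibition above 25% in both replicates, a cutoff set 3 SD above the mean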); settings: OD615, 24 h, at 10 µM, stronger effect = higher value
Outline: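 Material: engineered DeaD yeast; compound dosing: one dose 10 µM, DMSO 0.25% final; measure: yeast growth inhibition indicated by reduced 24 h OD615; detection: OD615 turbidity read; incubation: cells pre-grown 4 h, then 24 h compound exposure, 30 °C humidified; medium: permissive synthetic complete medium with raffinose and galactose carbon sources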

[2] = Restrictive medium S. cerevisiae growth inhibition, OD615, pilot screen of yeast lifespan reduction project, restrictive growth control (AID 706;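 active means growth inhibition above a set limit, 3 SD over mean compound inhibition, in both replicates, cut at about 43% in these data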;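 further: modified DeaD lifespan yeast strain shifted to restrictive glucose medium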); settings: OD615, 48 h, at 10 µM, stronger effect = higher value
Outline: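 material = engineered S. cerevisiae DeaD strain | medium = glucose-based CSMM-D restrictive medium | times = 4 h pre-incubation, 48 h exposure at 30 °C | technique = OD615 absorbance reading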

[3] = viability gain of MRP-1-high H69AR cells under doxorubicin, pilot screen, MRP-1 activator project, CellTiter-Glo, duplicate (AID 807;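 active means viability increase at or above a cutoff of the median across tested compounds plus 3 SD, cut at about 8.5% in these data, passing the limit was not always enough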;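 further: compound pretreatment 18-22 h then 72 h combined with doxorubicin; 0% = doxorubicin alone and 100% = vehicle without doxorubicin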); settings: H69AR viability with doxorubicin, CellTiter-Glo luminescence; at 10 µM; stronger effect = higher value
[4] = growth suppression of beta-catenin knockout HCT116, pilot screen, human colon tumor cells (AID 823;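 active means cell viability at or below a set limit in both duplicate runs, the limit being the all-compound median minus 4 SD, cut at about 23% in these data, passing the limit was not always enough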;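 further: 0% = wells killed by 20 µM Hyamine and 100% = untreated DMSO cell wells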); settings: CellTiter-Glo, 60 h, at 10 µM, stronger effect = lower value
[5] = growth suppression of PTEN-deleted HCT116, pilot screen, cell-based, HCT116 clonal line, CellTiter-Glo (AID 824); settings: 60 h, at 10 µM, stronger effect = lower value;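 further: 0% = 20 µM Hyamine control and 100% = vehicle cell control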
[6] = inhibitors of the yeast RAM network, pilot screen, dse1pr::URA3 reporter, 5-FOA selection (AID 869;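 active means inhibition over a set limit, the all-compound mean plus 3 SD, in both replicate runs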;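 further: 0% = DMSO wells with no growth and 100% = 10 µM 1-NA-PP1 with full growth; RAM network block rescues cells from 5-FOA so hits raise OD615 growth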); settings: S. cerevisiae dse1pr::URA3 5-FOA growth, OD615, 2 d; at 10 µM; stronger effect = higher value; strain carries analog-sensitive mutant Cbk1 kinase
[7] = RAM signaling pathway blockade in yeast – S. cerevisiae, Pdr1DBD-CYC8 efflux-inhibited sensitized strain, primary screen (AID 1298;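 active means RAM network inhibition above 8.4% in each of two replicates, 3 SD over the compound average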;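 further: 0% = DMSO untreated cells without growth and 100% = 10 µM 1-NA-PP1 full growth; higher means more yeast growth rescued from 5-FOA killing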); settings: S. cerevisiae cbk1-as DSE1-URA3 strain, 5-FOA growth OD615, 2 d; at 50 µM; stronger effect = higher value

Cn1c(SCc2c(F)cccc2Cl)nnc1-c1cnccn1
inactive: growth inhibition [1] 3.5% | growth inhibition [2] 9.8% | viability increase [3] -0.67% | viability [4] 96.5% | viability [5] 93.8% | inhibition [6] 1.94% | RAM network inhibition [7] 5.07%

Cn1c(NC(=O)C2CC2)cc(=O)n(C)c1=O
inactive: growth inhibition [1] 0.21% | growth inhibition [2] 1.9% | viability increase [3] -0.62% | viability [4] 99% | viability [5] 104% | inhibition [6] 1.01% | RAM network inhibition [7] -1.84%

CCOC(=O)Cn1c(=O)oc2cc(S(=O)(=O)NCC3CCCO3)ccc21 (configuration not stated)
inactive: growth inhibition [1] -10.1% | growth inhibition [2] -10.7% | viability increase [3] -1.7% | viability [4] 99.8% | viability [5] 103% | inhibition [6] 0.325% | RAM network inhibition [7] 2.41%

CC(C)c1nnc(NC(=O)CCN2C(=O)c3ccccc3C2=O)s1
inactive: growth inhibition [1] -11.7% | growth inhibition [2] -0.03% | viability increase [3] 0.32% | viability [4] 104% | viability [5] 106% | inhibition [6] 3.73% | RAM network inhibition [7] 5.82%

O=C(NCc1ccccn1)C1CCN(S(=O)(=O)N2CCCC2)CC1
inactive: growth inhibition [1] -5.04% | growth inhibition [2] -10% | viability increase [3] -0.46% | viability [4] 109% | viability [5] 95.7% | inhibition [6] 0.3% | RAM network inhibition [7] 3.61%

CCOc1ccc(Nc2ncnc3c2cnn3-c2ccccc2)cc1
inactive: growth inhibition [1] -3.8% | growth inhibition [2] 3.48% | viability increase [3] 2.06% | viability [4] 106% | viability [5] 108% | inhibition [6] 1.29% | RAM network inhibition [7] 2.91%

Cc1nnc(SCC(=O)Nc2ccc3c(c2)OCO3)o1
inactive: growth inhibition [1] -0.465% | growth inhibition [2] -12% | viability increase [3] -5.27% | viability [4] 102% | viability [5] 95.1% | inhibition [6] 1.41% | RAM network inhibition [7] 4.08%

CCOC(=O)CSC1=C(C#N)C(c2ccc(Cl)cc2)CC(=O)N1 (configuration not stated)
inactive: growth inhibition [1] -15.6% | growth inhibition [2] -15.6% | viability increase [3] 0.52% | viability [4] 87.8% | viability [5] 82.5% | inhibition [6] 0.69% | RAM network inhibition [7] 0.53%

O=C(O)CCC(=O)NCc1ccc2[nH]c3c(c2c1)CCCC3
inactive: growth inhibition [1] -13.2% | growth inhibition [2] 3.53% | viability increase [3] 0.95% | viability [4] 101% | viability [5] 96.5% | inhibition [6] 1.51% | RAM network inhibition [7] 4.69%

O=C(Cn1cnc2c(cnn2-c2ccc(F)cc2)c1=O)NCCc1ccccc1
inactive: growth inhibition [1] -1.94% | growth inhibition [2] -1.9% | viability increase [3] 1.69% | viability [4] 97.6% | viability [5] 95.7% | inhibition [6] 3.04% | RAM network inhibition [7] 6.6%

COCCNC(=O)CN(c1ccc(C)cc1)S(=O)(=O)c1ccc(SC)cc1
inactive: growth inhibition [1] -10.6% | growth inhibition [2] -12.2% | viability increase [3] -0.9% | viability [4] 96.2% | viability [5] 84.2% | inhibition [6] 0.71% | RAM network inhibition [7] 5.17%

O=C(NCCc1csc(-c2cccnc2)n1)c1cccs1
inactive: growth inhibition [1] 1.53% | growth inhibition [2] 4.78% | viability increase [3] -0.87% | viability [4] 103% | viability [5] 106% | inhibition [6] 1.27% | RAM network inhibition [7] 0.68%

CNC(=O)CN1C(=O)CSc2nc(C)cc(C)c21
inactive: growth inhibition [1] -8.87% | growth inhibition [2] -6.29% | viability increase [3] 0.88% | viability [4] 99.9% | viability [5] 97.8% | inhibition [6] 1.83% | RAM network inhibition [7] 1.73%

O=C(CCN1CCN(CCO)CC1)Nc1ccc(F)c(F)c1
inactive: growth inhibition [1] -1.65% | growth inhibition [2] -3.58% | viability increase [3] -2.29% | viability [4] 104% | viability [5] 101% | inhibition [6] 0.265% | RAM network inhibition [7] 2.01%

COc1ccc(N2CCCCn3c2nc2c3c(=O)[nH]c(=O)n2C)cc1
inactive: growth inhibition [1] -18.4% | growth inhibition [2] -15.6% | viability increase [3] -2.97% | viability [4] 90.3% | viability [5] 90.9% | inhibition [6] 1.88% | RAM network inhibition [7] 2.42%

Cn1c(CCNC(=O)c2ccc(F)cc2)nc2ccccc21
inactive: growth inhibition [1] 0.71% | growth inhibition [2] -11% | viability increase [3] 2.04% | viability [4] 105% | viability [5] 99.7% | inhibition [6] 1.2% | RAM network inhibition [7] 4.26%

CCN(CC)c1ccc(C=Nc2ccc(C#N)cc2)c(O)c1
inactive: growth inhibition [1] -18.8% | growth inhibition [2] -19.5% | viability increase [3] -0.93% | viability [4] 99.4% | viability [5] 96.3% | inhibition [6] 1.43% | RAM network inhibition [7] 5.13%

COc1ccccc1N1CSC2=C(C#N)C(c3ccc(SC)cc3)CC(=O)N2C1 (configuration not stated)
inactive: growth inhibition [1] -1.16% | growth inhibition [2] 15.8% | viability increase [3] -5.15% | viability [4] 102% | viability [5] 94.7% | inhibition [6] 1.7% | RAM network inhibition [7] 3.52%

CN(C)c1ccc(C2N3CC4(C)CN2CC(C)(C3)C4O)cc1 (configuration not stated)
inactive: growth inhibition [1] -21.5% | growth inhibition [2] -10.9% | viability increase [3] 0.46% | viability [4] 101% | viability [5] 99% | inhibition [6] 2.33% | RAM network inhibition [7] 2.42%

COc1cc2[nH]c(=O)n(CCC(=O)NC3CCN(Cc4ccccc4)CC3)c(=O)c2cc1OC
inactive: growth inhibition [1] -0.585% | growth inhibition [2] -8.45% | viability increase [3] -1.84% | viability [4] 101% | viability [5] 94.3% | inhibition [6] 2.09% | RAM network inhibition [7] -0.53%

O=C(O)CC(C(=O)NC1CCCCC1)C1CCCO1 (configuration not stated)
inactive: growth inhibition [1] -1.02% | growth inhibition [2] -15.1% | viability increase [3] -1.68% | viability [4] 98.3% | viability [5] 102% | inhibition [6] 0.36% | RAM network inhibition [7] 1.76%

O=C(C1CCN(S(=O)(=O)c2cccc3cccnc23)CC1)N1CCN(Cc2ccccc2)CC1
inactive: growth inhibition [1] 8.83% | growth inhibition [2] 5.8% | viability increase [3] 0.23% | viability [4] 105% | viability [5] 99.5% | inhibition [6] -0.39% | RAM network inhibition [7] 1.71%

O=C(OCCCCN1C(=O)c2ccccc2C1=O)c1ccc(S(=O)(=O)N2CCCC2)cc1
inactive: growth inhibition [1] -11.7% | growth inhibition [2] -0.405% | viability increase [3] 0.28% | viability [4] 101% | viability [5] 100% | inhibition [6] 1.85% | RAM network inhibition [7] 4.52%

COC(=O)C(C)n1cnc2c(nnn2-c2cccc(Cl)c2)c1=O (configuration not stated)
inactive: growth inhibition [1] -6.67% | growth inhibition [2] 1.2% | viability increase [3] 2.08% | viability [4] 110% | viability [5] 99% | inhibition [6] 0.05% | RAM network inhibition [7] 6.76%

Cn1c(SCCSc2nnc(-c3ccccc3)n2C)nnc1-c1ccccc1
inactive: growth inhibition [1] -12.1% | growth inhibition [2] 8.02% | viability increase [3] -0.26% | viability [4] 97.4% | viability [5] 93.8% | inhibition [6] 1.62% | RAM network inhibition [7] 5.17%

Cc1ccc(C(=O)c2cc3c(cc2N)OCCO3)cc1
inactive: growth inhibition [1] -11.6% | growth inhibition [2] -21.8% | viability increase [3] -3.61% | viability [4] 91.2% | viability [5] 89.2% | inhibition [6] 0.27% | RAM network inhibition [7] 3.36%

C=CCn1c(SCCC#N)nnc1-c1ccncc1
inactive: growth inhibition [1] -5.01% | growth inhibition [2] -18.7% | viability increase [3] -3.07% | viability [4] 100% | viability [5] 93.4% | inhibition [6] 1.88% | RAM network inhibition [7] -0.94%

O=C(Nc1ccccc1F)C1CCCN(S(=O)(=O)c2cccc3cccnc23)C1 (configuration not stated)
inactive: growth inhibition [1] -3.46% | growth inhibition [2] -7.69% | viability increase [3] -1.63% | viability [4] 92.3% | viability [5] 88.8% | inhibition [6] 1.49% | RAM network inhibition [7] 2.96%

COc1ccccc1CNC(=O)CS(=O)Cc1nc(-c2ccccc2C)oc1C (configuration not stated)
inactive: growth inhibition [1] -4.17% | growth inhibition [2] 12.7% | viability increase [3] -0.18% | viability [4] 101% | viability [5] 93.4% | inhibition [6] 1.66% | RAM network inhibition [7] 2.33%

Cc1cc(OCC(=O)C(C)(C)C)c2c(C)c(C)c(=O)oc2c1
inactive: growth inhibition [1] -18.8% | growth inhibition [2] -20.7% | viability increase [3] -6.01% | viability [4] 79.9% | viability [5] 73.8% | inhibition [6] 0.31% | RAM network inhibition [7] 6.85%

Cc1c(NC(=O)OCc2ccccc2)c(=O)n(-c2ccccc2)n1C
inactive: growth inhibition [1] -7.33% | growth inhibition [2] -0.325% | viability increase [3] 0.05% | viability [4] 109% | viability [5] 91.1% | inhibition [6] 1.35% | RAM network inhibition [7] 7.69%

CCOc1ncccc1C(=O)OCC(=O)Nc1cc(C(=O)OC)ccc1C(=O)OC
inactive: growth inhibition [1] -16.9% | growth inhibition [2] -12.9% | viability increase [3] -2.69% | viability [4] 90.1% | viability [5] 92.4% | inhibition [6] 2.11% | RAM network inhibition [7] 5.66%

CCOC(=O)Cc1csc(NC(=O)CN(C)S(=O)(=O)c2cccc3cccnc23)n1
inactive: growth inhibition [1] -11.1% | growth inhibition [2] -7.54% | viability increase [3] -4.61% | viability [4] 93.5% | viability [5] 81.7% | inhibition [6] 1.14% | RAM network inhibition [7] 4.44%

CC1CCN(CC(C)OC(=O)c2ccc3c(c2)OCCO3)CC1 (configuration not stated)
inactive: growth inhibition [1] -8.49% | growth inhibition [2] 6.58% | viability increase [3] -0.68% | viability [4] 112% | viability [5] 105% | inhibition [6] 1.62% | RAM network inhibition [7] 3.4%

O=C(C(c1ccccc1)c1ccccc1)N1CCOCC1
inactive: growth inhibition [1] -6.96% | growth inhibition [2] 1.92% | viability increase [3] -1.34% | viability [4] 100% | viability [5] 95.9% | inhibition [6] 0.87% | RAM network inhibition [7] 0.31%

CSc1nnc(Cn2c(=O)sc3ccccc32)n1C
inactive: growth inhibition [1] -4.88% | growth inhibition [2] -13% | viability increase [3] -1.82% | viability [4] 109% | viability [5] 99.4% | inhibition [6] 1.94% | RAM network inhibition [7] 6.98%

Source: PubChem BioAssay
